# Data as given in ChEMBL document CHEMBL3997773, “Synthesis of C-4-Substituted Steviol Derivatives and Their Inhibitory Effects against Hepatitis B Virus” (J Nat Prod, 2016).
# The source made the active and inactive calls. No cut-off for these calls is given here.
# Key:
# Huh-7 [1] = experiment: Cytotoxicity against human HuH7 cells infected with Hepatitis B virus subtype adw2 assessed as reduction in cell viability at >80 ug/ml after 3 days by MTS assay; type: cell-based; conditions: huh-7, 72 h
# Summary of the method: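 HBV-expressing Huh7 cells were plated for 24 h, then exposed to serial dilutions (2.5–160 μg/mL) for 3 days. Viability was measured by MTS assay. Mean ± SD, n = 4, compared with untreated cells.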
# [2] = system: Hepatitis B virus subtype adw2; experiment: Antiviral activity against Hepatitis B virus subtype adw2 infected in human HuH7 cells assessed as inhibition of HBeAg secretion after 3 days by EIA; type: functional, cell-based
# Summary of the method: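 HBV-expressing Huh7 cells were given 2.5, 5 or 10 μg/mL for 3 days. HBsAg and HBeAg in the conditioned medium were measured by enzyme immunoassay. Mean ± SD, n = 3, compared with untreated cells.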
# [3] = system: Hepatitis B virus subtype adw2; experiment: Antiviral activity against Hepatitis B virus subtype adw2 infected in human HuH7 cells assessed as reduction in precore/pregenomic RNA level at 2.5 to 10 ug/ml after 2 days by northern blot method; type: functional, cell-based
# Summary of the method: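 After pHBV1.2 transfection of Huh7 cells for 2 days, cells were treated at 2.5, 5 or 10 μg/mL for 2 more days. Total RNA was Northern-blotted with an HBV whole-genome DNA probe. GAPDH served as loading control and β-gal marked transfection efficiency. Bands from three experiments were quantified by densitometry and normalized to GAPDH.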
# [4] = system: Hepatitis B virus subtype adw2; experiment: Antiviral activity against Hepatitis B virus subtype adw2 infected in human HuH7 cells assessed as reduction in SHBs level at 2.5 to 10 ug/ml after 2 days by immunoblot method; type: functional, cell-based
# Summary of the method: (§1)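 Huh7 cells were transfected with pHBV1.2 (1.2-fold HBV adw2 genome) for 2 days, then exposed to 2.5, 5 or 10 μg/mL for another 2 days. Whole-cell protein was extracted with protease inhibitors. SHBs, HBcAg and HBx were detected by immunoblot, with α-tubulin for comparison.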
# [5] = Antiviral activity against Hepatitis B virus subtype adw2 infected in human HuH7 cells assessed as reduction in HBx level at 5 ug/ml after 2 days by immunoblot method relative to control; type: functional; summary of the method: as §1
# Hepatitis B virus [6] = experiment: Decrease in HBV core promoter activity infected in human HuH7 cells cotransfected with pHBV1.2 at 10 ug/ml after 24 hrs by luciferase reporter gene assay; type: cell-based
# Summary of the method: (§2)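 Huh7 cells were seeded for 24 h, then cotransfected with pHBV1.2, pRLSV40 and a pGL4.17-based Core (nt 1636-1851), S (nt 3114-220), PreS (nt 2438-2855) or X (nt 1071-1357) promoter-luciferase construct for 24 h. Cells were then treated at 10 μg/mL for 24 h and lysates were assayed for luciferase. Mean ± SD, n = 3.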
# Hepatitis B virus [7] = experiment: Decrease in HBV X promoter activity infected in human HuH7 cells cotransfected with pHBV1.2 at 10 ug/ml after 24 hrs by luciferase reporter gene assay; type: cell-based; summary of the method: as §2
# [8] = Decrease in AP-1 (unknown origin) promoter activity expressed in human HuH7 cells cotransfected with pHBV1.2 at 10 ug/ml after 24 hrs by luciferase reporter gene assay; type: cell-based
# Summary of the method: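 Huh7 cells were seeded for 24 h, then cotransfected with pHBV1.2, pRLSV40 and pAP1-Luc or pNF-κB-Luc responsive-element reporter for 24 h. Cells were treated at 10 μg/mL for 24 h and lysates were assayed for luciferase. Mean ± SD, n = 3, compared with untreated cells.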
# [9] = Effect on AP-2 (unknown origin) promoter activity expressed in human HuH7 cells cotransfected with pHBV1.2 at 10 ug/ml after 24 hrs by luciferase reporter gene assay; type: cell-based
# Summary of the method: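 Huh7 seeded in 24-well plates for 24 h. They were cotransfected with pHBV1.2 plus a luciferase reporter carrying the AP-2 (pAP2-Luc) or ISRE (pISRE-Luc) element, at 1 μg/well, and pRLSV40, in serum-free DMEM for 24 h. After a PBS wash, cells were placed in DMEM with 2% FBS and treated with 10 μg/mL. Luciferase was read from lysates; mean ± SD, n = 3.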
# Huh-7 [10] = experiment: Decrease in NF-kB p65 protein expression in human HuH7 cells transfected with pHBV1.2 at 2.5 ug/ml after 2 days by immunoblot method relative to control; type: functional
# Summary of the method: (§3)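 Huh7 cells were transfected with pHBV1.2 for 2 days, then treated at 2.5, 5 or 10 μg/mL for another 2 days. Whole-cell protein was extracted with protease inhibitors. NF-κB p65/p50, phospho-p65, IKKα/β and IκBα/phospho-IκBα were detected by immunoblot. Blots are representative of three experiments.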
# Huh-7 [11] = experiment: Decrease in NF-kB p65 protein expression in human HuH7 cells transfected with pHBV1.2 at 10 ug/ml after 2 days by immunoblot method relative to control; type: functional; summary of the method: as §3
# Huh-7 [12] = experiment: Decrease in NF-kB p50 protein expression in human HuH7 cells transfected with pHBV1.2 at 10 ug/ml after 2 days by immunoblot method relative to control; type: functional; summary of the method: as §3
# Huh-7 [13] = experiment: Decrease in IKBalpha protein expression in human HuH7 cells transfected with pHBV1.2 at 2.5 ug/ml after 2 days by immunoblot method relative to control; type: functional; summary of the method: as §3
# Huh-7 [14] = experiment: Decrease in IKBalpha protein expression in human HuH7 cells transfected with pHBV1.2 at 5 ug/ml after 2 days by immunoblot method relative to control; type: functional; summary of the method: as §3
# [15] = Antiviral activity against Hepatitis B virus subtype adw2 infected in human HuH7 cells assessed as inhibition of viral DNA replication at 10 ug/ml after 2 days by RT-PCR method relative to control; type: functional; conditions: Huh-7, 48 h
# Summary of the method: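 Huh7 cells were cotransfected with pHBV1.2 and, where stated, 0.5 or 2.5 μg pCMV-p65 (or empty vector) for 2 days, then treated at 10 μg/mL for 2 days. In separate wells, HBV-expressing cells received 10 μg/mL with or without anisomycin (10 μM) for 2 days. Secreted viral particles were kit-isolated and HBV DNA was measured by real-time PCR, n = 3.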
# [16] = Antiviral activity against Hepatitis B virus in human HepG2.2.15 cells assessed as inhibition of HBsAg secretion by EIA
# Huh-7 [17] = experiment: Decrease in SAPK/JNK protein expression in human HuH7 cells transfected with pHBV1.2 at 2.5 to 10 ug/ml after 2 days by immunoblot method
# [18] = Antiviral activity against Hepatitis B virus subtype adw2 infected in human HepG2.2.15 cells assessed as inhibition of HBeAg secretion by EIA
# Huh-7 [19] = experiment: Effect on p38 MAPK protein expression in human HuH7 cells transfected with pHBV1.2 at 2.5 ug/ml after 2 days by immunoblot method relative to control
# [20] = Selectivity index, ratio of TC50 for human HepG2.2.15 cells to IC50 for Hepatitis B virus subtype adw2 infected in human HuH7 cells assessed as inhibition of HBsAg secretion
structure (smiles),measurement,setting,value
C=C1C[C@@]23CC[C@H]4[C@@](C)(CCC[C@@]4(C)NC(=O)NCCCC)[C@@H]2CC[C@]1(O)C3,Activity,Huh-7 [1],Toxic
same,inhibition,[2],Dose-dependent effect
same,Activity,[3],Active
same,Activity,[4],Active
same,fold change (FC),[5],0.87
same,Activity,Hepatitis B virus [6],Active
same,Activity,Hepatitis B virus [7],Active
same,Activity,[8],Active
same,Activity,[9],inactive
same,fold change (FC),Huh-7 [10],0.89
same,fold change (FC),Huh-7 [11],0.33
same,fold change (FC),Huh-7 [12],0.26
same,fold change (FC),Huh-7 [13],0.97
same,fold change (FC),Huh-7 [14],0.94
same,inhibition at 10 µg/mL,[15],38%
same,IC50,[16],23.5 µM
same,Activity,Huh-7 [17],Active
same,IC50,[18],20.4 µM
same,fold change (FC),Huh-7 [19],1.01
same,selectivity ratio,[20],41.4
